Source: ChEMBL document CHEMBL1649124, “Genetic variability among ampC genes from acinetobacter genomic species 3” (Antimicrob Agents Chemother, 2009)
In brackets after ≈: the same amount, converted by molar mass. Blank lines part the entries; values can stand above or below the compound they belong to.

Legend:
Format in all cases: functional
Acinetobacter pittii [1] = test: Antibacterial activity against Acinetobacter genomosp. 3 isolate 65 by Etest method
How it was run: (§1)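 MICs for AG3 clinical isolates were read by Etest following the manufacturer's instructions. Isolates were stored at –80°C in 10% Brucella glycerol broth before testing.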

Acinetobacter pittii [2] = test: Antibacterial activity against Acinetobacter genomosp. 3 isolate 103 by Etest method in presence of cloxacillin and efflux pump inhibitor CCCP
Acinetobacter pittii [3] = test: Antibacterial activity against Acinetobacter genomosp. 3 isolate 109 by Etest method; how it was run: as §1
Acinetobacter pittii [4] = test: Antibacterial activity against Acinetobacter genomosp. 3 isolate 67 by Etest method in presence of efflux pump inhibitor CCCP
Acinetobacter pittii [5] = test: Antibacterial activity against Acinetobacter genomosp. 3 isolate 128 by Etest method in presence of efflux pump inhibitor PAN
Acinetobacter pittii [6] = test: Antibacterial activity against Acinetobacter genomosp. 3 isolate 67 by Etest method; how it was run: as §1
Acinetobacter pittii [7] = test: Antibacterial activity against Acinetobacter genomosp. 3 isolate 103 by Etest method in presence of efflux pump inhibitor CCCP
Acinetobacter pittii [8] = test: Antibacterial activity against Acinetobacter genomosp. 3 isolate 243 by Etest method in presence of efflux pump inhibitor CCCP
Acinetobacter pittii [9] = test: Antibacterial activity against Acinetobacter genomosp. 3 isolate 243 by Etest method in presence of cloxacillin; how it was run: as §1
Acinetobacter pittii [10] = test: Antibacterial activity against Acinetobacter genomosp. 3 isolate 67 by Etest method in presence of efflux pump inhibitor PAN
Acinetobacter pittii [11] = test: Antibacterial activity against Acinetobacter genomosp. 3 isolate 128 by Etest method in presence of efflux pump inhibitor CCCP
Escherichia coli [12] = test: Antibacterial activity against Escherichia coli DH5alpha carrying ampC gene of Acinetobacter genomosp. 3 isolate 195 by Etest method
How it was run: (§2)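 E. coli DH5α expressing the AG3 isolate ampC gene, PCR-amplified (high-fidelity system, 28 cycles) and cloned into BamHI/HindIII sites of pBGS18 (kanamycin marker) under the CTX-M-14 β-lactamase promoter. Grown at 37°C in LB, with kanamycin 50 µg/ml when needed. β-Lactam MICs determined by Etest per the manufacturer's instructions.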

Acinetobacter pittii [13] = test: Antibacterial activity against Acinetobacter genomosp. 3 isolate 65 by Etest method in presence of cloxacillin; how it was run: as §1
Acinetobacter pittii [14] = test: Antibacterial activity against Acinetobacter genomosp. 3 isolate 52 by Etest method in presence of cloxacillin and efflux pump inhibitor CCCP
Escherichia coli [15] = test: Antibacterial activity against Escherichia coli DH5alpha carrying ampC gene of Acinetobacter genomosp. 3 isolate 103 by Etest method; how it was run: as §2
Acinetobacter pittii [16] = test: Antibacterial activity against Acinetobacter genomosp. 3 isolate 103 by Etest method; how it was run: as §1
Acinetobacter pittii [17] = test: Antibacterial activity against Acinetobacter genomosp. 3 isolate 243 by Etest method in presence of cloxacillin and efflux pump inhibitor CCCP
Escherichia coli [18] = test: Antibacterial activity against Escherichia coli DH5alpha carrying ampC gene of Acinetobacter genomosp. 3 isolate 109 by Etest method; how it was run: as §2
Acinetobacter pittii [19] = test: Antibacterial activity against Acinetobacter genomosp. 3 isolate 69 by Etest method; how it was run: as §1
Acinetobacter pittii [20] = test: Antibacterial activity against Acinetobacter genomosp. 3 isolate 90 by Etest method in presence of cloxacillin and efflux pump inhibitor CCCP
Acinetobacter pittii [21] = test: Antibacterial activity against Acinetobacter genomosp. 3 isolate 60 by Etest method; how it was run: as §1
Acinetobacter pittii [22] = test: Antibacterial activity against Acinetobacter genomosp. 3 isolate 56 by Etest method in presence of cloxacillin and efflux pump inhibitor PAN
Acinetobacter pittii [23] = test: Antibacterial activity against Acinetobacter genomosp. 3 isolate 243 by Etest method; how it was run: as §1
Acinetobacter pittii [24] = test: Antibacterial activity against Acinetobacter genomosp. 3 isolate 52 by Etest method in presence of cloxacillin and efflux pump inhibitor PAN
Acinetobacter pittii [25] = test: Antibacterial activity against Acinetobacter genomosp. 3 isolate 195 by Etest method; how it was run: as §1
Acinetobacter pittii [26] = test: Antibacterial activity against Acinetobacter genomosp. 3 isolate 56 by Etest method; how it was run: as §1
Acinetobacter pittii [27] = test: Antibacterial activity against Acinetobacter genomosp. 3 isolate 20 by Etest method; how it was run: as §1
Acinetobacter pittii [28] = test: Antibacterial activity against Acinetobacter genomosp. 3 isolate 109 by Etest method in presence of efflux pump inhibitor CCCP
Acinetobacter pittii [29] = test: Antibacterial activity against Acinetobacter genomosp. 3 isolate 14 by Etest method in presence of efflux pump inhibitor CCCP
Acinetobacter pittii [30] = test: Antibacterial activity against Acinetobacter genomosp. 3 isolate 69 by Etest method in presence of cloxacillin; how it was run: as §1
Acinetobacter pittii [31] = test: Antibacterial activity against Acinetobacter genomosp. 3 isolate 69 by Etest method in presence of efflux pump inhibitor CCCP
Acinetobacter pittii [32] = test: Antibacterial activity against Acinetobacter genomosp. 3 isolate 109 by Etest method in presence of efflux pump inhibitor PAN
Acinetobacter pittii [33] = test: Antibacterial activity against Acinetobacter genomosp. 3 isolate 69 by Etest method in presence of efflux pump inhibitor PAN
Acinetobacter pittii [34] = test: Antibacterial activity against Acinetobacter genomosp. 3 isolate 90 by Etest method in presence of efflux pump inhibitor PAN
Acinetobacter pittii [35] = test: Antibacterial activity against Acinetobacter genomosp. 3 isolate 21 by Etest method in presence of cloxacillin; how it was run: as §1
Acinetobacter pittii [36] = test: Antibacterial activity against Acinetobacter genomosp. 3 isolate 56 by Etest method in presence of cloxacillin; how it was run: as §1
Escherichia coli [37] = test: Antibacterial activity against Escherichia coli DH5alpha carrying ampC gene of Acinetobacter genomosp. 3 isolate 20 by Etest method; how it was run: as §2
Acinetobacter pittii [38] = test: Antibacterial activity against Acinetobacter genomosp. 3 isolate 20 by Etest method in presence of cloxacillin; how it was run: as §1
Acinetobacter pittii [39] = test: Antibacterial activity against Acinetobacter genomosp. 3 isolate 195 by Etest method in presence of efflux pump inhibitor CCCP
Acinetobacter pittii [40] = test: Antibacterial activity against Acinetobacter genomosp. 3 isolate 20 by Etest method in presence of cloxacillin and efflux pump inhibitor PAN
Acinetobacter pittii [41] = test: Antibacterial activity against Acinetobacter genomosp. 3 isolate 65 by Etest method in presence of cloxacillin and efflux pump inhibitor CCCP
Acinetobacter pittii [42] = test: Antibacterial activity against Acinetobacter genomosp. 3 isolate 109 by Etest method in presence of cloxacillin and efflux pump inhibitor CCCP
Acinetobacter pittii [43] = test: Antibacterial activity against Acinetobacter genomosp. 3 isolate 14 by Etest method in presence of cloxacillin and efflux pump inhibitor […]
Acinetobacter pittii [44] = test: Antibacterial activity against Acinetobacter genomosp. 3 isolate 195 by Etest method in presence of cloxacillin and efflux pump inhibitor CCCP
Acinetobacter pittii [45] = test: Antibacterial activity against Acinetobacter genomosp. 3 isolate 103 by Etest method in presence of efflux pump inhibitor PAN
Acinetobacter pittii [46] = test: Antibacterial activity against Acinetobacter genomosp. 3 isolate 20 by Etest method in efflux pump inhibitor CCCP
Acinetobacter pittii [47] = test: Antibacterial activity against Acinetobacter genomosp. 3 isolate 195 by Etest method in presence of efflux pump inhibitor PAN
Acinetobacter pittii [48] = test: Antibacterial activity against Acinetobacter genomosp. 3 isolate 52 by Etest method in presence of cloxacillin; how it was run: as §1
Acinetobacter pittii [49] = test: Antibacterial activity against Acinetobacter genomosp. 3 isolate 60 by Etest method in presence of efflux pump inhibitor CCCP
Acinetobacter pittii [50] = test: Antibacterial activity against Acinetobacter genomosp. 3 isolate 128 by Etest method; how it was run: as §1
Acinetobacter pittii [51] = test: Antibacterial activity against Acinetobacter genomosp. 3 isolate 90 by Etest method in presence of efflux pump inhibitor CCCP

- MIC (Acinetobacter pittii [1]): > 256 µg/mL
- MIC (Acinetobacter pittii [2]): 24 µg/mL
- MIC (Acinetobacter pittii [3]): > 256 µg/mL
- MIC (Acinetobacter pittii [4]): 192 µg/mL
- MIC (Acinetobacter pittii [5]): > 256 µg/mL
- MIC (Acinetobacter pittii [6]): > 256 µg/mL
- MIC (Acinetobacter pittii [7]): > 256 µg/mL
- MIC (Acinetobacter pittii [8]): > 256 µg/mL
- MIC (Acinetobacter pittii [9]): 192 µg/mL
- MIC (Acinetobacter pittii [10]): > 256 µg/mL
- MIC (Acinetobacter pittii [11]): > 256 µg/mL
- MIC (Escherichia coli [12]): > 256 µg/mL
- MIC (Acinetobacter pittii [13]): 128 µg/mL
- MIC (Acinetobacter pittii [14]): 12 µg/mL
- MIC (Escherichia coli [15]): > 256 µg/mL
- MIC (Acinetobacter pittii [16]): > 256 µg/mL
- MIC (Acinetobacter pittii [17]): 12 µg/mL
- MIC (Escherichia coli [18]): > 256 µg/mL
- MIC (Acinetobacter pittii [19]): > 256 µg/mL
- MIC (Acinetobacter pittii [20]): 24 µg/mL
- MIC (Acinetobacter pittii [21]): > 256 µg/mL
- MIC (Acinetobacter pittii [22]): > 256 µg/mL
- MIC (Acinetobacter pittii [23]): > 256 µg/mL
- MIC (Acinetobacter pittii [24]): > 256 µg/mL
- MIC (Acinetobacter pittii [25]): > 256 µg/mL
- MIC (Acinetobacter pittii [26]): > 256 µg/mL
- MIC (Acinetobacter pittii [27]): > 256 µg/mL
- MIC (Acinetobacter pittii [28]): > 256 µg/mL
- MIC (Acinetobacter pittii [29]): > 256 µg/mL
- MIC (Acinetobacter pittii [30]): > 256 µg/mL
- MIC (Acinetobacter pittii [31]): > 256 µg/mL
- MIC (Acinetobacter pittii [32]): > 256 µg/mL
- MIC (Acinetobacter pittii [33]): > 256 µg/mL
- MIC (Acinetobacter pittii [34]): > 256 µg/mL
- MIC (Acinetobacter pittii [35]): > 256 µg/mL
- MIC (Acinetobacter pittii [36]): > 256 µg/mL
- MIC (Escherichia coli [37]): > 256 µg/mL
- MIC (Acinetobacter pittii [38]): > 256 µg/mL
- MIC (Acinetobacter pittii [39]): > 256 µg/mL
- MIC (Acinetobacter pittii [40]): > 256 µg/mL
- MIC (Acinetobacter pittii [41]): 24 µg/mL
- MIC (Acinetobacter pittii [42]): 24 µg/mL
- MIC (Acinetobacter pittii [43]): 24 µg/mL
- MIC (Acinetobacter pittii [44]): 96 µg/mL
- MIC (Acinetobacter pittii [45]): > 256 µg/mL
- MIC (Acinetobacter pittii [46]): > 256 µg/mL
- MIC (Acinetobacter pittii [47]): > 256 µg/mL
- MIC (Acinetobacter pittii [48]): > 256 µg/mL
- MIC (Acinetobacter pittii [49]): > 256 µg/mL
- MIC (Acinetobacter pittii [50]): > 256 µg/mL
- MIC (Acinetobacter pittii [51]): > 256 µg/mL
Compound: CC(=O)OCC1=C(C(=O)O)N2C(=O)[C@@H](NC(=O)Cc3cccs3)[C@H]2SC1 [CEPHALOTHIN]

Compound: C[C@@H](O)[C@H]1C(=O)N2C(C(=O)O)=C(S[C@@H]3CN[C@H](C(=O)N(C)C)C3)[C@H](C)[C@H]12 [MEROPENEM]
- MIC (Acinetobacter pittii [1]): 0.5 µg/mL (≈ 1.3 µM)
- MIC (Acinetobacter pittii [2]): 1 µg/mL
- MIC (Acinetobacter pittii [3]): 0.38 µg/mL (≈ 0.991 µM)
- MIC (Acinetobacter pittii [4]): 0.25 µg/mL
- MIC (Acinetobacter pittii [5]): 0.125 µg/mL
- MIC (Acinetobacter pittii [6]): 0.5 µg/mL (≈ 1.3 µM)
- MIC (Acinetobacter pittii [7]): 1 µg/mL
- MIC (Acinetobacter pittii [8]): 0.25 µg/mL
- MIC (Acinetobacter pittii [9]): 0.125 µg/mL
- MIC (Acinetobacter pittii [10]): 0.25 µg/mL
- MIC (Acinetobacter pittii [11]): 0.19 µg/mL
- MIC (Escherichia coli [12]): 0.032 µg/mL (≈ 0.0834 µM)
- MIC (Acinetobacter pittii [13]): 0.19 µg/mL
- MIC (Acinetobacter pittii [14]): 0.094 µg/mL
- MIC (Escherichia coli [15]): 0.023 µg/mL (≈ 0.06 µM)
- MIC (Acinetobacter pittii [16]): 3 µg/mL (≈ 7.82 µM)
- MIC (Acinetobacter pittii [17]): 0.094 µg/mL
- MIC (Escherichia coli [18]): 0.032 µg/mL (≈ 0.0834 µM)
- MIC (Acinetobacter pittii [19]): 0.25 µg/mL (≈ 0.652 µM)
- MIC (Acinetobacter pittii [20]): 0.38 µg/mL
- MIC (Acinetobacter pittii [21]): 0.75 µg/mL (≈ 1.96 µM)
- MIC (Acinetobacter pittii [22]): 0.38 µg/mL
- MIC (Acinetobacter pittii [23]): 0.25 µg/mL (≈ 0.652 µM)
- MIC (Acinetobacter pittii [24]): 0.5 µg/mL
- MIC (Acinetobacter pittii [25]): 1 µg/mL (≈ 2.61 µM)
- MIC (Acinetobacter pittii [26]): 0.38 µg/mL (≈ 0.991 µM)
- MIC (Acinetobacter pittii [27]): 6 µg/mL (≈ 15.6 µM)
- MIC (Acinetobacter pittii [28]): 0.25 µg/mL
- MIC (Acinetobacter pittii [29]): 0.25 µg/mL
- MIC (Acinetobacter pittii [30]): 0.19 µg/mL
- MIC (Acinetobacter pittii [31]): 0.25 µg/mL
- MIC (Acinetobacter pittii [32]): 0.25 µg/mL
- MIC (Acinetobacter pittii [33]): 0.25 µg/mL
- MIC (Acinetobacter pittii [34]): 0.38 µg/mL
- MIC (Acinetobacter pittii [35]): 0.5 µg/mL
- MIC (Acinetobacter pittii [36]): 0.38 µg/mL
- MIC (Escherichia coli [37]): 0.023 µg/mL (≈ 0.06 µM)
- MIC (Acinetobacter pittii [38]): 3 µg/mL
- MIC (Acinetobacter pittii [39]): 0.5 µg/mL
- MIC (Acinetobacter pittii [40]): 3 µg/mL
- MIC (Acinetobacter pittii [41]): 0.19 µg/mL
- MIC (Acinetobacter pittii [42]): 0.19 µg/mL
- MIC (Acinetobacter pittii [43]): 0.25 µg/mL
- MIC (Acinetobacter pittii [44]): 0.38 µg/mL
- MIC (Acinetobacter pittii [45]): 0.75 µg/mL
- MIC (Acinetobacter pittii [46]): 4 µg/mL (≈ 10.4 µM)
- MIC (Acinetobacter pittii [47]): 1 µg/mL
- MIC (Acinetobacter pittii [48]): 0.19 µg/mL
- MIC (Acinetobacter pittii [49]): 0.5 µg/mL
- MIC (Acinetobacter pittii [50]): 0.19 µg/mL (≈ 0.495 µM)
- MIC (Acinetobacter pittii [51]): 1.5 µg/mL
